Assay results: ChEMBL document CHEMBL4190389, “Synthesis and activity of di- or trisubstituted N-(phenoxyalkyl)- or N-{2-[2-(phenoxy)ethoxy]ethyl}piperazine derivatives on the central nervous system” (Bioorg Med Chem Lett, 2018)
Blank lines part the entries; values can stand above or below the molecule they belong to. Activity calls are given as the source filed them. The rule behind the calls is not given here.

Tests used:
D(2) dopamine receptor [1] = target: T1, D(2) dopamine receptor (Homo sapiens, UniProt P14416); assay: Agonist activity at human D2 receptor expressed in CHO-K1 cells co-expressing Galphaqi5 assessed as increase apomorphine-induced calcium mobilization measured for 30 secs by aequorin-derived luminescence assay relative to apomorphine; type: functional, cell-based
T1 sequence (P14416 whole entry): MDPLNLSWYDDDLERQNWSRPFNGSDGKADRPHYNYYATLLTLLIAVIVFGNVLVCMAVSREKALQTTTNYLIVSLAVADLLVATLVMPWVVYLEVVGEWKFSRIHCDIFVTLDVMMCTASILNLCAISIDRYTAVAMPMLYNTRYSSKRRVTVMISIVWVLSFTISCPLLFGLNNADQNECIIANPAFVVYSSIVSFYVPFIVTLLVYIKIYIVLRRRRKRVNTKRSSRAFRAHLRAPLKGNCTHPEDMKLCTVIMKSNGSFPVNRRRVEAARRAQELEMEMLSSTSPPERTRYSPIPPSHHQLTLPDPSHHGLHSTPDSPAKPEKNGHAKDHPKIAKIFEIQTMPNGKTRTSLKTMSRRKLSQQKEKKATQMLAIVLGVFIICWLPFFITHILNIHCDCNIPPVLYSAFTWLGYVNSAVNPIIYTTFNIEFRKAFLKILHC

[2] = target: 5-hydroxytryptamine receptor 2A (Homo sapiens, UniProt P28223); assay: biochemical; type: cell-based, HEK293;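 also: radioligand displacement of [3H]ketanserin binding at human 5-HT2A receptor in membranes from HEK293 cells, 60 min incubation, read by liquid scintillation counting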
5-hydroxytryptamine receptor 2A, sequence (P28223 whole entry): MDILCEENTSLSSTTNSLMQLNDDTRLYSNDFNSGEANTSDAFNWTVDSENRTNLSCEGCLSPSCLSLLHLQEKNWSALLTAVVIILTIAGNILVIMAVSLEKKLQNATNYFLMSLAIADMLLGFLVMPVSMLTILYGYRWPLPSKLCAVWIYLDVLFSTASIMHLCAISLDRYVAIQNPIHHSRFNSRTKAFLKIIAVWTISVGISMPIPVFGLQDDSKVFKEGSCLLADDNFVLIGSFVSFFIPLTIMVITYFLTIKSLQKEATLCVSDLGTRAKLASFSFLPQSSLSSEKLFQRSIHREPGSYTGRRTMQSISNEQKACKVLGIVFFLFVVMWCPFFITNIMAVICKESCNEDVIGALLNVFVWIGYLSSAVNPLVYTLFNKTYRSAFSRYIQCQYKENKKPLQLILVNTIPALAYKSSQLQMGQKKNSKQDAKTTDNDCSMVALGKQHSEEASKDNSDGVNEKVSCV

Mus musculus [3] = assay: Toxicity in Albino Swiss CD-1 mouse assessed as effect on locomotory activity at 5 to 10 mg/kg, ip administered for 30 mins prior to test measured for 1 min; type: organism-based; details: in vivo
Summary of the method: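 Mice dosed i.p. 30 min before test; vehicle groups received 0.9% NaCl. Spontaneous locomotion scored as number of crossings during a 1-min session. Each dose compared with its own vehicle group by Student t-test; mean ± SEM, n = 8–10 mice per group.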

[4] = target: T2, 5-hydroxytryptamine receptor 7 (Homo sapiens, UniProt P34969); assay: biochemical; type: cell-based, CHO
T2 sequence (P34969 whole entry): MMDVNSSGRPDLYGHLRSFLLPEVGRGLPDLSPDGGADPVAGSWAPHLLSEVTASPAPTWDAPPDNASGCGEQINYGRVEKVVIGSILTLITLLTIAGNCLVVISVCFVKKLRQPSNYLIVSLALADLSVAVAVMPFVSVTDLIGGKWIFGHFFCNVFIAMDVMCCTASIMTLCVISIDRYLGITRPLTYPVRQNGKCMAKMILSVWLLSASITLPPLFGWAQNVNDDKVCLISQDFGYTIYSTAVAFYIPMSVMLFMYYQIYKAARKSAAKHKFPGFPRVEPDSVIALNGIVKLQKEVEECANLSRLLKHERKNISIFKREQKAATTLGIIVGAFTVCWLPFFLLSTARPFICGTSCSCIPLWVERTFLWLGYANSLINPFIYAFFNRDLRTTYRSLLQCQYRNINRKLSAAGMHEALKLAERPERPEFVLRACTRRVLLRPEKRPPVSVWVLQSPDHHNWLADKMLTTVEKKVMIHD

[5] = target: T3, 5-hydroxytryptamine receptor 1A (Homo sapiens) (UniProt P08908); assay: Displacement of [3H]8-OH-DPAT from recombinant human 5-HT1A receptor expressed in HEK293 cell membranes at 10^-5 M after 60 mins by liquid scintillation counting method
T3 sequence (whole entry): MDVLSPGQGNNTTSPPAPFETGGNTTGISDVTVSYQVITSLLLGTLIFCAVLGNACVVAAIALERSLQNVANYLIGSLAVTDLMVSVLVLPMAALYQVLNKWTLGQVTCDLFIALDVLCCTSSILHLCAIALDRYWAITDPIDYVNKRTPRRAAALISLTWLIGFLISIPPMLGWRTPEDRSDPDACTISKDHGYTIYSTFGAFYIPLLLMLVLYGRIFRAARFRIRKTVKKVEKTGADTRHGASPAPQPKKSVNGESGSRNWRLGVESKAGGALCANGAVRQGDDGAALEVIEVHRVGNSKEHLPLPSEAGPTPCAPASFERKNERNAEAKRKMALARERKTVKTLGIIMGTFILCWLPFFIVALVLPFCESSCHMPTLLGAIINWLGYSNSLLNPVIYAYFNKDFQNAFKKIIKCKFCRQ

[6] = target: T4, Alpha-1A adrenergic receptor (Homo sapiens) (UniProt P35348); assay: Displacement of [3H]prazosin from recombinant human alpha1 adrenoceptor expressed in CHO cell membranes at 10^-5 M after 30 mins by liquid scintillation counting method
T4 sequence (whole entry): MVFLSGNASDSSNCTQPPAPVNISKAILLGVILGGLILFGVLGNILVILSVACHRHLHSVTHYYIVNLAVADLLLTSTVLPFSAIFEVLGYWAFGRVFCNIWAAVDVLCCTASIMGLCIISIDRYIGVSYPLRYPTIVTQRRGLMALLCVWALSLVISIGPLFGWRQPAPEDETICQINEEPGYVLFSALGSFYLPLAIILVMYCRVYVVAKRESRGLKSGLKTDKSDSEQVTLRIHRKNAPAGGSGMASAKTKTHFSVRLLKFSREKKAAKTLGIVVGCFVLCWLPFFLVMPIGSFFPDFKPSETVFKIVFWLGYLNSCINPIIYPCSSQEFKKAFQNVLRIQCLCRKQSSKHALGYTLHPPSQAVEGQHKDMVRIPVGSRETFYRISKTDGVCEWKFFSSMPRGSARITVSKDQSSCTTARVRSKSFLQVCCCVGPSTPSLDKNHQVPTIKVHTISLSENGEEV

Mus musculus [7] = assay: Anticonvulsant activity in ip dosed Albino Swiss CD-1 mouse assessed as dose required to protect against 50 Hz current-induced seizure; type: functional; details: Swiss CD-1, ip
Mus musculus [8] = assay: Antidepressant-like activity in Albino Swiss CD-1 mouse assessed as immobility time at 10 mg/kg, ip administered 30 mins prior to test measured for last 4 mins of 6 mins observation by forced swim test (reference value: 153.9 to 201.9 secs); type: functional
[9] = target: 5-hydroxytryptamine receptor 6 (Homo sapiens, UniProt P50406); assay: Displacement of [3H]LSD from recombinant human 5-HT6 receptor expressed in CHO cells cell membranes after 60 mins by liquid scintillation counting method
5-hydroxytryptamine receptor 6, sequence (P50406 whole entry): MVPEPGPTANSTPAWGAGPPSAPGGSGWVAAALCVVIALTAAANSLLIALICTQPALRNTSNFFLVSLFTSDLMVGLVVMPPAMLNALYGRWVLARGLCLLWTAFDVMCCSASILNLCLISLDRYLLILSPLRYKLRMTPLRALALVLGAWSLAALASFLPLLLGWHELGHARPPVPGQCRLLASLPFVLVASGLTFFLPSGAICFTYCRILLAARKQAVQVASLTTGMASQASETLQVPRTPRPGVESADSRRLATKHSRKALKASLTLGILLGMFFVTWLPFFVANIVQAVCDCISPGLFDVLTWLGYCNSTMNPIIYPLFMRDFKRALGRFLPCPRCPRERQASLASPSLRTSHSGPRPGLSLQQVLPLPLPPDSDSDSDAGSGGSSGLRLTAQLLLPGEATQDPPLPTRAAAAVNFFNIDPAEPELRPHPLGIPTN

Mus musculus [10] = assay: Anxiolytic-like activity in Albino Swiss CD-1 mouse assessed as increase in number of punished crossings at 5 to 10 mg/kg, ip administered for 30 mins prior to test measured for 1 min by four-plate test; type: functional, organism-based
Summary of the method: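 Four-plate test in mice, i.p., 30 min before test; vehicle 0.9% NaCl; doses 1.25–10 mg/kg; number of punished crossings counted; mean ± SEM, n = 8–10 mice per group; ANOVA F statistics.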

Mus musculus [11] = assay: Antiallodynic activity in STZ-induced Albino Swiss CD-1 mouse allodynia model assessed as increase in paw withdrawal latency time at 30 mg/kg, ip measured after 60 mins by Von Frey test; type: functional, organism-based
[12] = Neurotoxicity in ip dosed Albino Swiss CD-1 mouse assessed as minimum dose required to induce motor impairment treated 30 mins prior to test by rotarod test; type: toxicity, organism-based; details: in vivo
Mus musculus [13] = assay: Antidepressant-like activity in Albino Swiss CD-1 mouse assessed as immobility time at 20 mg/kg, ip administered 30 mins prior to test measured for last 4 mins of 6 mins observation by forced swim test (reference value: 153.9 to 201.9 secs); type: functional
Mus musculus [14] = assay: Antiallodynic activity in oxaliplatin-induced Albino Swiss CD-1 mouse allodynia model assessed as effect on decrease in abnormal movement at 30 mg/kg, ip measured after 60 mins by cold plate test; type: functional, organism-based
Mus musculus [15] = assay: Antinociceptive activity in STZ-induced Albino Swiss CD-1 mouse model of thermal-induced nociception assessed as increase in latency to respond with hind paw lick or jumping at 30 mg/kg, ip measured after 60 mins by hot plate test; type: functional, organism-based
Mus musculus [16] = assay: Antiallodynic activity in oxaliplatin-induced Albino Swiss CD-1 mouse allodynia model assessed as effect on hind paw licking at 30 mg/kg, ip measured after 60 mins by cold plate test; type: functional, organism-based
Mus musculus [17] = assay: Antiallodynic activity in oxaliplatin-induced Albino Swiss CD-1 mouse allodynia model assessed as effect on shaking at 30 mg/kg, ip measured after 60 mins by cold plate test; type: functional, organism-based
[18] = Protection index, ratio of TD50 for motor impairment in ip dosed Swiss albino CD-1 mouse to ED50 for protection against 50 Hz current-induced seizures in ip dosed Swiss albino CD-1 mouse; type: toxicity, organism-based, Swiss CD-1; details: in vivo, read-out: Ratio TD50/ED50
Mus musculus [19] = assay: Antiallodynic activity in oxaliplatin-induced Albino Swiss CD-1 mouse allodynia model assessed as effect on jumping at 30 mg/kg, ip measured after 60 mins by cold plate test; type: functional, organism-based
Mus musculus [20] = assay: Toxicity in Albino Swiss CD-1 mouse assessed as death at 30 to 100 mg/kg, ip; type: organism-based; details: in vivo
Summary of the method: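 Deaths counted in mice during maximal electroshock (MES) seizure testing after i.p. dosing, 6 mice per dose (3 or 1 at some top doses); recorded as number dead/number tested alongside protection and rotarod motor impairment (10 rpm); untreated control group included.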

D(2) dopamine receptor [21] = target: T1, D(2) dopamine receptor; assay: Displacement of [3H]methylspiperonee from recombinant human D2 receptor expressed in HEK293 cell membranes at 10^-5 M after 60 mins by liquid scintillation counting method
Mus musculus [22] = assay: Anticonvulsant activity in Albino Swiss CD-1 mouse assessed as protection against 50 Hz current-induced seizure at 100 mg/kg, ip; type: functional, organism-based
Mus musculus [23] = assay: Antidepressant-like activity in Albino Swiss CD-1 mouse assessed as immobility time at 5 mg/kg, ip administered 30 mins prior to test measured for last 4 mins of 6 mins observation by forced swim test (reference value: 153.9 to 201.9 secs); type: functional
[24] = target: T2, 5-hydroxytryptamine receptor 7; assay: Antagonist activity at human 5-HT7 receptor expressed in CHO-K1 cells assessed as decrease in serotonin-induced cAMP level after 1 hr by TR-FRET assay relative to control; type: functional, cell-based
[25] = target: T2, 5-hydroxytryptamine receptor 7; assay: Agonist activity at human 5-HT7 receptor expressed in CHO-K1 cells assessed as increase in serotonin-induced cAMP level after 1 hr by TR-FRET assay relative to serotonin; type: functional, cell-based
[26] = target: T5, 5-hydroxytryptamine receptor 1A (Homo sapiens, UniProt P08908); assay: (§1) Antagonist activity at human 5-HT1A receptor expressed in CHO-K1 cells co-expressing Galpha16 assessed as decrease in serotonin calcium mobilization preincubated for 25 mins followed by serotonin challenge measured for 30 secs by aequorin-derived luminescence assay; type: functional, cell-based
T5 sequence (P08908 whole entry): T3 sequence (whole entry)

[27] = target: T3, 5-hydroxytryptamine receptor 1A (Homo sapiens); assay: as §1; type: functional, cell-based
[28] = target: T3, 5-hydroxytryptamine receptor 1A (Homo sapiens); assay: Antagonist activity at human 5-HT1A receptor expressed in CHO-K1 cells co-expressing Galpha16 assessed as decrease in serotonin-induced calcium mobilization preincubated for 25 mins followed by serotonin challenge measured for 30 secs by aequorin-derived luminescence assay relative to control; type: functional, cell-based
[29] = target: T3, 5-hydroxytryptamine receptor 1A (Homo sapiens); assay: Agonist activity at human 5-HT1A receptor expressed in CHO-K1 cells co-expressing Galpha16 assessed as increase in calcium mobilization measured for 30 secs by aequorin-derived luminescence assay relative to serotonin; type: functional, cell-based

Emax (D(2) dopamine receptor [1]): 5%
Compound: CN(C)CCCN1c2ccccc2Sc2ccc(Cl)cc21

Compound: Cc1cc(C)c(C)c(OCCOCCN2CCN(CCO)CC2)c1.Cl.Cl
Ki [2]: > 5000 nM
Activity (Mus musculus [3]): Non-Toxic
Ki [4]: 3140 nM
inhibition [5]: inactive
inhibition [6]: inactive
ED50 (Mus musculus [7]): 24.4 mg/kg
Time (Mus musculus [8]): 184.9 s
Ki [9]: > 5000 nM
Activity (Mus musculus [10]): inactive
Activity (Mus musculus [11]): Active
TD50 at 0.5 h [12]: 74.9 mg/kg
Time (Mus musculus [13]): 176.4 s
Activity (Mus musculus [14]): inactive
Activity (Mus musculus [15]): inactive
Activity (Mus musculus [16]): inactive
Activity (Mus musculus [17]): inactive
selectivity ratio [18]: 3.07
Activity (Mus musculus [19]): inactive
Activity (Mus musculus [20]): Non-Toxic
inhibition (D(2) dopamine receptor [21]): inactive
Activity (Mus musculus [22]): Active
Time (Mus musculus [23]): 171.8 s

Emax [24]: -1%
Emax [25]: -1%
Compound: CC1CCN(CC[C@H]2CCCN2S(=O)(=O)c2cccc(O)c2)CC1

IC50 [26]: 16.9 nM
Kb [27]: 6.6 nM
Emax [28]: 0%
Emax [29]: 1%
Compound: COc1ccccc1N1CCN(C[C@@H](C(=O)NC(C)(C)C)c2ccccc2)CC1
